Cav32 inh: blocks human Cav3.2 T-type calcium channel | O95180 | Cav3.2-expressing cells, Fluo-4 calcium fluorescence FDSS; stronger effect = lower value | B-score at 10 µM | actives 4% (n = 100,000);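 active means single-dose well whose peak fluorescence ratio is a statistical outlier from its plate by either plate-standardised score or position-corrected B-score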
hDAT+cocaine: human DAT dopamine uptake with cocaine, either direction. B-score at 10 µM. Q01959. actives 1.3% (n = 110,000). LLC-PK1 hDAT cells, [14C]-dopamine uptake with cocaine IC80; actives deviate in either direction;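 active means Z score or B-score, a plate-position-corrected score, falls beyond the plate's 99.7% confidence bounds, in either direction; inactive means both scores lie inside the 99.7% bounds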;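 further: scored against the spread of the other compound wells on the same plate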
EphB4 ephrin blk: EphB4-ephrin-B2 interaction antagonism. EphB4 LBD / TNYL-RAW-Alexa532 peptide, fluorescence polarization. inhibition, % at 7 µM. actives 0.15% (n = 97,000). AID 720;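 active means inhibition above the screen-wide mean inhibition plus 3 SD, cut at about 15% in these data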;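 further: 0% = DMSO wells and 100% = excess unlabeled TNYL-RAW peptide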
Rev-RRE block: inhibitors of HIV-1 Rev-RRE RNA interaction; Rev peptide-RRE RNA binding, FRET; P05866; inhibition, % at 8 µM; actives 0.79% (n = 97,000); AID 704;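 active means inhibition above the screen-wide mean plus 3 SD, cut at about 35% in these data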;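 further: 0% = median DMSO wells and 100% = median Neomycin B control wells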
Target sequence (P05866 whole entry, looked up): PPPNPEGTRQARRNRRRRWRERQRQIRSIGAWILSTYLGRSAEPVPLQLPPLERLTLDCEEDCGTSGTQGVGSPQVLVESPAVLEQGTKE
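Test system: Cy5-tagged RRE RNA duplex with fluorescein-tagged Rev peptide; Probe or stimulus: labelled Rev peptide; Schedule: 5 min preincubation and 15 min binding, 25 °C; Signal: FRET fluorescence readout; Evaluation: % inhibition from 671/540 nm acceptor-to-donor ratio, scaled between controls; Control set: DMSO and neomycin B.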
An asterisk follows results filed as active. Rows were chosen to be rich in hits. Some 5.4% of all compounds tested hit in one or more screens of this group.

O=S(=O)(NCCSc1nnc(-c2ccco2)n1-c1ccccc1)c1ccccc1 was read as Cav32 inh -0.11, hDAT+cocaine -0.014, EphB4 ephrin blk -12 and Rev-RRE block 7.
`COc1ccccc1NC(=O)N1CCN(c2ncccn2)CC1` gave Cav32 inh -0.031, hDAT+cocaine 0.085, EphB4 ephrin blk 5 and Rev-RRE block 10.
Cc1ccc(OCCSCc2nc3ccccc3[nH]2)cc1 was read as Cav32 inh -5.5*, hDAT+cocaine 1.2, EphB4 ephrin blk -1 and Rev-RRE block 8.
`O=C(NCc1ccc2[nH]c3c(c2c1)CCCC3)N1CCOCC1` gave Cav32 inh -0.46, hDAT+cocaine -0.45, EphB4 ephrin blk 1 and Rev-RRE block 39*.
CC(C)(C)CC(C)(C)NCC(O)COc1ccc2c(c1)CCC2 (stereo unspecified) was read as Cav32 inh -8.3*, hDAT+cocaine -0.44, EphB4 ephrin blk -4 and Rev-RRE block 10.
COc1ccc(C2NC3=C(CCCC3)C(C#N)(C#N)C2(C#N)C#N)cc1 (stereo unspecified) was read as Cav32 inh 0.061, hDAT+cocaine 0.023, EphB4 ephrin blk -5 and Rev-RRE block 46*.
`COc1cc(/C=C(\C#N)c2nc3c(s2)CCCC3)ccc1O` gave Cav32 inh -0.82, hDAT+cocaine -0.42, EphB4 ephrin blk 0 and Rev-RRE block 72*.
CCc1cccc(CC)c1NC(=O)CN1CC(C)SC1=NC1CCCCC1 (stereo unspecified) was read as Cav32 inh -5.3*, hDAT+cocaine 0.12, EphB4 ephrin blk 4 and Rev-RRE block 7.
For O=c1c2ccccc2oc2ccc(-c3ccc4[nH]ccc4c3)cc12 the results were Cav32 inh -0.016 and hDAT+cocaine -0.48.
Screening CCC(C)(C(=O)NC1CCCCC1)N(Cc1ccco1)C(=O)c1ccccn1 (stereo unspecified) returned Cav32 inh -1, hDAT+cocaine -0.37, EphB4 ephrin blk -11 and Rev-RRE block -1.
c1ccc(-c2ccc3c(c2)c2c4n3CCN=C4CCC2)cc1 was read as Cav32 inh 0.087, hDAT+cocaine 1.7, EphB4 ephrin blk 1 and Rev-RRE block 8.
Cc1cc(N)n(-c2nc(-c3cccnc3)nc3ccccc23)n1 was read as hDAT+cocaine -1.3, EphB4 ephrin blk 3 and Rev-RRE block 4.
For O=S(=O)(Nc1cccc2c1ccc1cccn12)c1cccs1 the results were Cav32 inh -2.7, hDAT+cocaine 0.012, EphB4 ephrin blk 6 and Rev-RRE block -1.
CC(C)NC(=O)NC(=O)CSc1nnc(COc2ccccc2Cl)o1 was read as Cav32 inh -2, hDAT+cocaine -0.17, EphB4 ephrin blk 1 and Rev-RRE block 11.
CCOc1ccccc1NC(=O)c1ccccc1-c1nc(-c2ccccc2OC)no1 was read as Cav32 inh -4.7*, hDAT+cocaine 0.33, EphB4 ephrin blk -7 and Rev-RRE block 10.
For Cc1cc(-c2cc(C(=O)Nc3ccccc3)on2)nc(NC2CCCC2)n1 the results were Cav32 inh -1.6 and hDAT+cocaine 1.8.
Screening Cc1cnc(C(=O)OCC(=O)Nc2oc(-c3ccccc3)c(-c3ccccc3)c2C#N)cn1 returned Cav32 inh -2.3, hDAT+cocaine 0.5, EphB4 ephrin blk -3 and Rev-RRE block -1.
For COc1ccc(-n2c(COc3ccccc3)nnc2SCC(N)=O)cc1 the results were Cav32 inh 0.52, hDAT+cocaine 1.9, EphB4 ephrin blk 5 and Rev-RRE block -1.
`CCc1nc(SCc2ccc(F)cc2)[nH]c(=O)c1C#N` gave Cav32 inh -7.7*, hDAT+cocaine -2.3, EphB4 ephrin blk 8 and Rev-RRE block 5.
For COc1ccc(C2CC(c3ccccc3)Nc3nc(N)nn32)cc1 (stereo unspecified) the results were Cav32 inh 0.062, hDAT+cocaine 2.5*, EphB4 ephrin blk -10 and Rev-RRE block -4.
For Cc1cccc(N2CCN(C(=O)CCCSc3nc4ccccc4[nH]3)CC2)c1C the results were Cav32 inh -5.5*, hDAT+cocaine 1.9, EphB4 ephrin blk 3 and Rev-RRE block 3.
Screening CC1Cc2nc(SCC(=O)Nc3ccc4c(c3)OCO4)n(-c3ccc(F)cc3)c(=O)c2S1 (stereo unspecified) returned Cav32 inh 0.62 and hDAT+cocaine 0.53.
`CCOc1cccc(-c2cc(-c3n[nH]c(=S)n3CC)c3ccccc3n2)c1` gave Cav32 inh -3.9, hDAT+cocaine 2.4*, EphB4 ephrin blk 8 and Rev-RRE block 4.
`O=C(CSc1nnc(-c2cccs2)n1Cc1ccco1)Nc1ccc2c(c1)OCO2` gave Cav32 inh -0.13, hDAT+cocaine 0.16, EphB4 ephrin blk 3 and Rev-RRE block 5.
Screening CCO[C@H]1OC(C(=O)Nc2ccccc2)=C[C@@H](c2ccc(C(F)(F)F)cc2)[C@@H]1CCCO returned Cav32 inh -2.1 and hDAT+cocaine 0.063.
For Cn1c(=O)c2c3c(sc2n2c(SCC(N)=O)nnc12)CC(C(C)(C)C)CC3 (stereo unspecified) the results were Cav32 inh 4.2*, hDAT+cocaine 0.55, EphB4 ephrin blk -2 and Rev-RRE block -6.
Screening CCN1C(=O)CC(N2CCN(CC(=O)NC(C)C)CC2)C1=O (stereo unspecified) returned Cav32 inh 0.28, hDAT+cocaine 0.052, EphB4 ephrin blk -8 and Rev-RRE block 4.
`COc1ccc(N2C(=O)CC2(/C=C/c2ccccc2OC)C(=O)NC2CCCC2)cc1` (stereo unspecified) gave Cav32 inh -5.4*, hDAT+cocaine 0.61, EphB4 ephrin blk -7 and Rev-RRE block 2.
For COc1ccc(C2(C)NC(=O)N(CC(=O)Nc3ccc4c(c3)OCO4)C2=O)cc1OC (stereo unspecified) the results were Cav32 inh -1.6, hDAT+cocaine 0.41, EphB4 ephrin blk 4 and Rev-RRE block 5.
Screening Cc1cccc(OCCCSc2nc3ccc(C)cc3[nH]2)c1 returned Cav32 inh -4.6*, hDAT+cocaine 0.85, EphB4 ephrin blk 2 and Rev-RRE block 16.
For COC(=O)c1[nH]c2ccc(C)cc2c1NC(=O)NC1CCCCC1 the results were Cav32 inh 0.071, hDAT+cocaine 0.19, EphB4 ephrin blk 2 and Rev-RRE block -1.
For Cc1cccc(NC(=O)c2nc[nH]c2C(=O)N[C@@H](C)C(=O)OC(C)(C)C)c1 the results were Cav32 inh 0.35 and hDAT+cocaine 0.86.
Screening O=C(NC1(C(F)(F)F)NC(=O)N(C2CCCCC2)C1=O)c1cccs1 (stereo unspecified) returned Cav32 inh 0.32, hDAT+cocaine -3.3*, EphB4 ephrin blk 3 and Rev-RRE block 5.
For CCOc1ccc(NC(=O)c2c(N)n(C)c(=O)[nH]c2=O)cc1 the results were Cav32 inh 0.052 and hDAT+cocaine 0.9.
`C=CCn1c(SCC(=O)/C(C#N)=C(\C)N)nnc1C1CCCCC1` gave Cav32 inh 1.2, hDAT+cocaine -1.1, EphB4 ephrin blk -14 and Rev-RRE block -1.
O=C(C1CCC(Cn2c(=S)[nH]c3ccccc3c2=O)CC1)N1CCN(c2ccccc2)CC1 (stereo unspecified) was read as Cav32 inh -4.7*, hDAT+cocaine 1.2, EphB4 ephrin blk 13 and Rev-RRE block 1.
O=c1c2c(nc3n1CCCCC3)-c1ccccc1CC21CCCC1 was read as hDAT+cocaine 0.92, EphB4 ephrin blk 2 and Rev-RRE block 9.
